PfM18AAP inh: PfM18AAP enzyme inhibition. recombinant PfM18AAP, H-Glu-NHMec fluorogenic cleavage. 290,000 tested, 1.2% active. AID 1822. inhibition, % at 7.35 µM;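 active means inhibition above the campaign mean inhibition over all tested compounds plus 3 SD, cut at about 28% in these data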
ZTA DNA inh: ZTA (EBV) inhibition in EBNA-1 counter-screen; AID 2234; 320,000 tested, 0.15% active; ZTA-DNA binding, fluorescence polarization; inhibition, % at 11 µM; P03206; in the data active means inhibition above about 33%
Target sequence (P03206 whole entry, looked up): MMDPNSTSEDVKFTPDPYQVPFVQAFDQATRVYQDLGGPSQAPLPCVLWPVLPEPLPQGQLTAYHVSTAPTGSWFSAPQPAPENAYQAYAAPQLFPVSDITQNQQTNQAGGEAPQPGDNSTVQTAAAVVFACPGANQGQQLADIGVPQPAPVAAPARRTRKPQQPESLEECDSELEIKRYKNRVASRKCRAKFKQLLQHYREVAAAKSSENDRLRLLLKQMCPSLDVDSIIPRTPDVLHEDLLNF
HCV core dimer: blocks dimerization of HCV core protein; TR-FRET GST/Flag-core106 dimerization, 1536-well; inhibition, % at 5 µM; 300,000 tested, 0.33% active;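 active means inhibition above the mean of all tested compounds plus 3 SD, set per screening campaign, cut at about 45% in these data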
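Material: Tagged HCV core106 pair (GST and Flag) | Amount: GST-core106 13.5 nM, Flag-core106 17 nM | Medium: KF-containing HEPES buffer, pH 7.45, DTT, CHAPS, BSA | Reagent: Eu donor and XL665 acceptor anti-tag antibodies | Schedule: 4 h at 22.5 °C | Technique: Time-resolved FRET, ex 340 nm, em 617 and 671 nm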
EBNA-1 inhibitor: blocks EBNA-1 binding to DNA; EBNA-1 DNA binding, fluorescence polarization; inhibition, % at 14.8 µM; 300,000 tested, 0.34% active; AID 1950; in the data active means inhibition above about 28%
ALR H2O2 inh: blocks human ALR sulfhydryl oxidase activity | P55789 | purified ALR, DTT oxidation, H2O2 HRP-luminol luminescence | inhibition, % (concentration not given with the values) | 290,000 tested, 3.8% active;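 active means mean replicate inhibition above about 79%, with every replicate also reaching it, limit read from the data; inconclusive means only one of the two criteria met; inactive means mean below limit and not every replicate reaching it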
Target sequence (P55789 whole entry, looked up): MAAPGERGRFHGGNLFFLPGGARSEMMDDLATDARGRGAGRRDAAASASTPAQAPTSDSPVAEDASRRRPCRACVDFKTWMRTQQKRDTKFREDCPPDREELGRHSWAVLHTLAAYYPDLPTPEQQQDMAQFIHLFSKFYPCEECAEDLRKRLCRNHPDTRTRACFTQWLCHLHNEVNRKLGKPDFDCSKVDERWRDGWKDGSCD
HCV NS3 hel inh: HCV NS3 helicase inhibition; AID 1800; 290,000 tested, 0.56% active; inhibition, % at 10.9 µM; NS3 helicase DNA unwinding, Cy5 molecular beacon fluorescence;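 active means inhibition above the mean of all tested compounds plus 3 SD, set per campaign, cut at about 35% in these data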
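System: NS3 helicase fragment of HCV / Schedule: 1 h at 25 °C / Control set: DMSO alone as 0% and 110 µM thioflavine S as 100% / Reagent: Cy5/quencher beacon DNA duplex and ATP to start / Technique: Cy5 fluorescence / Replication: singlicate / Evaluation: % inhibition of end-to-start signal ratio versus controls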
Numbers stand for hits; - = inactive; ? = inconclusive; . = no result shown. Shown are actives, neighbours in structure and some others; about 5.2% of the full set was active somewhere.

SMILES	PfM18AAP inh	ZTA DNA inh	HCV core dimer	EBNA-1 inhibitor	ALR H2O2 inh	HCV NS3 hel inh
C=CCN(c1cccc(C(F)(F)F)c1)S(=O)(=O)c1cccc(C(=O)OCC(=O)Nc2ccccc2)c1	-	-	-	-	-	-
Cc1ccc2c(C(=O)CCl)c(C)[nH]c2c1	-	-	-	-	-	-
CC(=O)N1CCN(c2ccc(NCc3cccc4ccccc34)cc2)CC1	-	-	-	-	99.2	-
CC1CCCCC1NC(=O)COC(=O)c1ccc2ncsc2c1 (stereo not given)	.	-	.	.	-	.
Cc1ccccc1-c1nc(CS(=O)CC(=O)NC2CCCCC2)c(C)o1 (stereo not given)	-	-	-	-	99	-
COC(=O)c1ccc(NC(=O)CSC2=NC(=O)C(c3ccccc3)C(=O)N2)cc1 (stereo not given)	-	-	-	-	99	-
CCC(c1nnnn1Cc1ccc2c(c1)OCO2)N1CCN(c2ccc(F)cc2)CC1 (stereo not given)	-	-	-	-	-	-
CC(C)c1ccc(NC2CCCN(C(=O)c3cnn(C(C)C)c3)C2)cc1 (stereo not given)	-	-	-	-	.	-
NC(=O)C1CCCN(C(=O)c2cccc(S(=O)(=O)N3CCCCCC3)c2)C1 (stereo not given)	.	-	.	.	-	.
C#CCOC(=O)c1ccccc1C(=O)OCC#C	-	-	-	-	-	-
COC(=O)c1cc(NC(=O)CSc2nc(C)cc(=O)[nH]2)cc(C(=O)OC)c1	-	-	-	-	-	-
Cc1nnsc1C(=O)NNc1ccc(C(C)(C)C)cc1	29	-	-	-	-	-
CC(=O)Nc1cccc(NC(=O)Nc2cccc(Cl)c2C)c1	-	-	-	-	-	-
COc1cc2c(cc1NC(=O)CSc1ccccc1)oc1ccccc12	-	33	-	-	-	-
CCCc1cc(=O)[nH]c(Nc2ccc(N3CCCCC3)cc2)n1	-	-	-	-	98	-
CCN(C(=O)C1CCCN1S(=O)(=O)c1ccc2c(c1)n(C)c(=O)c(=O)n2C)c1ccccc1 (stereo not given)	-	-	-	-	-	-
CCCCN1CC(=O)N2[C@H](c3ccc(Cl)cc3)[C@@H]3C(=O)N(CC)C(=O)[C@@H]3[C@]2(Cc2ccccc2)C1=O	-	-	-	-	-	-
CC(C)(C)c1nnc2sc(SCC(=O)c3ccccc3)nn2c1=O	-	-	-	-	98	-
O=C(CSc1oc(-c2cccs2)nc1S(=O)(=O)c1ccccc1)NC1CCCCC1	-	-	-	-	-	-
CC(=O)c1c(C)[nH]c(C(=O)CSc2nc3ccc(C)cc3[nH]2)c1C	-	-	-	-	97	-
Cc1ccoc1C(=O)NCCNc1ccc(Cl)cc1[N+](=O)[O-]	-	-	-	-	.	-
CCOC(=O)NC(NC(=O)OCC)C(=O)c1ccccc1	-	-	-	-	-	-
O=C(Nc1ccncc1)Nc1cccc(C(F)(F)F)c1	-	-	-	-	-	-
CC(NC(=O)C1CC1)C(c1cccs1)N1CCN(c2ccccc2)CC1 (stereo not given)	-	-	-	-	99	-
CCC(=O)NC(c1cc(Cl)c2ccccc2c1O)C(C)C (stereo not given)	.	-	.	.	95	.
SMILES	PfM18AAP inh	ZTA DNA inh	HCV core dimer	EBNA-1 inhibitor	ALR H2O2 inh	HCV NS3 hel inh
COCCn1c(=S)[nH]c2cc(C(=O)N(CCO)Cc3ccccc3)ccc2c1=O	-	-	-	-	-	-
Cc1cccc(NC(=O)C(=O)NCC2CCCN2S(=O)(=O)c2ccccc2)c1 (stereo not given)	.	-	-	-	-	.
O=C(CSc1nnc(CNC(=O)c2ccccc2F)o1)Nc1ccc2c(c1)OCCO2	-	-	-	-	.	-
Cc1ccc(OC(=O)COc2ccccc2C)c(-n2nc3ccccc3n2)c1	-	-	-	-	96	-
COC/C=C/C1=CC2=CC(=O)C(C)(OC(=O)c3cnc4ccccc4n3)C(=O)C2=CN1C(CO)CO (stereo not given)	.	-	-	-	.	.
CC1=C(C(=O)Nc2ccccc2C)C(c2ccc(C)o2)n2c(s/c(=C/c3ccccc3)c2=O)=N1 (stereo not given)	-	-	47.7	-	-	-
Cc1ccc(Nc2nc(Cl)nc(NC(C)(C)C)n2)cc1	-	-	-	-	-	-
CCOc1ccc(NC(=O)N(CCN2CCOCC2)Cc2ccc3c(c2)CCCN3CC)cc1	-	-	-	-	100	-
Cc1cc(Br)ccc1N=C1NC(=O)CS1	30	-	-	-	-	-
COc1cccc(C(=O)NCCS(=O)(=O)NCCCc2ccccc2)c1	.	-	-	-	-	.
CCOC(=O)C1=C(c2ccccc2)NC(=O)NC1c1ccc(N(C)C)cc1 (stereo not given)	-	-	-	-	99	-
CC(C)C[C@H](NC(=O)c1cc2cc(Cl)ccc2n1C)C(=O)N1CCC(C(=O)O)CC1	-	.	.	.	-	-
Cc1csc2c(=O)[nH]cnc12	-	-	-	-	-	-
CCC[N+]1(CC#CC(O)(c2ccccc2)C2CCCCC2)CCCCC1 (stereo not given)	-	-	-	-	.	-
CC(=O)OCCCCCCCCCCC[N+]1(C)CCCCC1	-	-	-	-	-	-
CC(C)CCNC(=S)Nc1ccc([N+](=O)[O-])cc1	-	-	-	-	-	-
Cc1ccccc1OC(=O)n1c(=S)oc2cc(Cl)ccc21	-	-	-	-	83	-
Cc1nc2nc(-c3ccc(F)cc3)cn2nc1C	-	-	-	-	-	-
CCCCn1c(SCC(=O)Nc2ccc(OC)cc2)nc2ccc(N3CCOCC3)cc2c1=O	-	-	-	-	99	-
COc1ccc(C(=O)N2CCCC(Nc3ccc(C)c(C)c3)C2)cc1F (stereo not given)	-	-	-	-	95.1	-
Cc1ccc(Nc2nc(Cl)nc(N(C)C#N)n2)cc1	-	-	-	-	97	-
O=C(NCCc1ccccc1)C1CCCN(c2cnccn2)C1 (stereo not given)	-	-	-	-	-	-
CC1=C(C(=O)N2CCN(c3cc(C)ccc3C)CC2)C2(CCCCC2)OC1=O	-	-	-	-	87	-
Cc1ccc(Nc2nnns2)cc1C	-	-	-	-	87	-
Cn1c(=O)[nH]c(=O)c2c1nc(Br)n2CC(O)COCc1ccccc1 (stereo not given)	-	-	-	-	91	-
SMILES	PfM18AAP inh	ZTA DNA inh	HCV core dimer	EBNA-1 inhibitor	ALR H2O2 inh	HCV NS3 hel inh
COc1cccc(C2c3[nH]c4ccccc4c3C[C@H]3C(=O)N(CCCCCO)CC(=O)N23)c1 (stereo not given in full)	-	-	-	-	98	-
CCN1CCCc2cc(CN(CCN3CCOCC3)C(=S)Nc3cccc(OC)c3)ccc21	-	-	-	-	87	-
CCOC(=O)CSc1nc2sc3c(c2c(=O)n1-c1ccc(OCC)cc1)CCN(C)C3	-	-	-	-	93.6	-
Cc1cc(C(=O)NNc2cc(Cl)ccc2Cl)no1	-	-	-	-	.	-
CC(=O)NC(Cc1ccc(C)cc1)C(=O)NC1CCN(c2ncccc2[N+](=O)[O-])CC1 (stereo not given)	-	-	-	-	-	-
CN1CCN(c2nc3ccccn3c(=O)c2C=C(C#N)C#N)CC1	-	-	-	-	-	-
CCN(CCNC(=O)C1CCN(S(C)(=O)=O)CC1)c1ccccc1	-	-	-	-	99	-
